Measurements from paper PMC9352169 (ACS Omega, 2022).
Several values for one entry are separate records, joined by “and”; a condition that tells them apart may be missing. Equal entries are not always repeated.

Key:
[1] = Substitution kinetics of chlorides by thiourea; type: physicochemical; conditions: Nu = Tu, 35 °C; for k2^1st × 10^1: first step; for k2^1st × 10^1 / k2^2nd × 10^2: pH 7.2; for k–1^2nd × 10^5: second step back reaction; for k2^2nd × 10^2: second step
Outline: (§1)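 Chloride substitution was followed by UV-vis under pseudo-first-order conditions: complex 50 μM with the nucleophile in ≥20-fold excess, in 5 mM Tris–HCl/50 mM NaCl, pH 7.2. Complex stocks were 5 mM in 5% DMF. Runs spanned 25–55 °C at 10 °C intervals, and the Tu trace was taken at 524 nm. Rate constants came from kobs vs [nucleophile] plots, with activation parameters from temperature dependence.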

[2] = Substitution kinetics of chlorides by L-methionine; type: physicochemical; conditions: Nu = L-Met, 35 °C, pH 7.2; for k2^1st × 10^1: first step; for k1^2nd × 10^4: second step (ring closure)
Outline: as §1

[3] = test system: guanosine-5′-monophosphate, 5′-GMP; assay: Substitution kinetics of chlorides by guanosine-5′-monophosphate; type: physicochemical; conditions: Nu = 5′-GMP, 35 °C; for k2^1st × 10^1: first step; for k2^1st × 10^1 / k2^2nd × 10^2: pH 7.2; for k–1^2nd × 10^5: second step back reaction; for k2^2nd × 10^2: second step
Outline: as §1

CT-DNA = CT-DNA UV-vis absorption titration; type: binding, calf; conditions: Van't Hoff equation ΔG = −RT lnKb
Outline: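 UV-vis titration of test complex (14 μM) with CT-DNA (0–90 μM) in 5 mM Tris–HCl/50 mM NaCl, pH 7.2. Complex came from a 5 mM DMSO stock diluted in buffer, and samples were equilibrated about 14 h at 37 °C. The binding constant came from absorbance changes, and ΔG from it.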

EtBr + CT-DNA adduct = assay: Fluorescence EtBr exchange titration on CT-DNA; type: binding, calf; conditions: for n (number of binding sites) / KF × 10^–4 (Scatchard binding constant) / Kapp × 10^–6 (apparent binding constant) / Ksv × 10^–4 (Stern–Volmer quenching constant) / kq × 10^–12 (bimolecular quenching rate constant): EtBr exchange; for n (number of binding sites): Scatchard; for KF × 10^–4 (Scatchard binding constant) / Kapp × 10^–6 (apparent binding constant) / Ksv × 10^–4 (Stern–Volmer quenching constant) / kq × 10^–12 (bimolecular quenching rate constant) / Decrease in initial EtBr+CT-DNA fluorescence: pH 7.2; for Decrease in initial EtBr+CT-DNA fluorescence: λem = 596 nm, λex = 510 nm
Outline: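 Competitive EtBr displacement used EtBr 20.0 μM and CT-DNA 20.0 μM with test complex added at 0–150 μM, in 5 mM Tris/50 mM NaCl, pH 7.2. Samples were equilibrated about 14 h at 37 °C. Emission was 596 nm (excitation 510 nm), with inner-filter check. Data were analysed as Stern–Volmer Io/I vs [Q] and Scatchard log[(Io–I)/I] vs log[Q].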

BSA = BSA (Bos taurus, UniProt P02769); assay: BSA fluorescence quenching titration; type: binding, bovine; conditions: for Ksv × 10^–5: BSA 1.08 μM; for Ksv × 10^–5 / Decrease in initial BSA fluorescence: λem = 348 nm; for kq × 10^–13: BSA quenching; for KF × 10^–5 / n (number of binding sites): BSA, Scatchard; for Decrease in initial BSA fluorescence: pH 7.2
Outline: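 Complex stocks were 5 mM in DMSO, diluted in buffer, and samples were incubated about 14 h at 37 °C before reading. Emission was read at 348 nm and checked for inner-filter effects by UV-vis. Data were fitted by Stern–Volmer and Scatchard analysis.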

supercoiled pcDNA = assay: Photoinduced pcDNA cleavage; type: biochemical; conditions: 250 μM complex + 0.1 μM pcDNA
[4] = test system: human breast adenocarcinoma, MCF-7 cell line; assay: MTT cytotoxicity assay, MCF-7; type: cell-based; conditions: for SI (IC50 of Vero cell line/IC50 of MCF-7 cell line): Vero vs MCF-7; for IC50: read-out: IC50 breast cancer MCF-7, MTT, 24 h incubation, n = 3
Outline: (§2)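 MTT viability assay. Vero cells were grown in MEM and MCF-7 cells in DMEM, both with 10% FBS and penicillin/streptomycin, at 37 °C and 5% CO2. Cells were exposed 24 h to test complex at 2, 4, 8, 16, 32 and 64 (DMSO stock). Viability was expressed relative to untreated control and IC50 computed. Values are mean ± SD of three independent experiments. SI = IC50 Vero / IC50 MCF-7.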

normal Vero cell line = assay: MTT cytotoxicity assay, Vero; type: cell-based; conditions: read-out: IC50 normal Vero, 24 h incubation, n = 3
Outline: as §2

zebrafish embryos [5] = assay: Zebrafish embryo acute toxicology; type: in vivo, Danio rerio; conditions: for drop of survival rate when the concentration increased from 15 to 90 μM / morphological changes in zebrafish embryos / LC50: 96 hpf; for morphological changes in zebrafish embryos: even at 90 M (printed); for LC50: zebrafish embryos
zebrafish embryos [6] = conditions: cited from earlier work

Chain of BSA (P02769 25-607): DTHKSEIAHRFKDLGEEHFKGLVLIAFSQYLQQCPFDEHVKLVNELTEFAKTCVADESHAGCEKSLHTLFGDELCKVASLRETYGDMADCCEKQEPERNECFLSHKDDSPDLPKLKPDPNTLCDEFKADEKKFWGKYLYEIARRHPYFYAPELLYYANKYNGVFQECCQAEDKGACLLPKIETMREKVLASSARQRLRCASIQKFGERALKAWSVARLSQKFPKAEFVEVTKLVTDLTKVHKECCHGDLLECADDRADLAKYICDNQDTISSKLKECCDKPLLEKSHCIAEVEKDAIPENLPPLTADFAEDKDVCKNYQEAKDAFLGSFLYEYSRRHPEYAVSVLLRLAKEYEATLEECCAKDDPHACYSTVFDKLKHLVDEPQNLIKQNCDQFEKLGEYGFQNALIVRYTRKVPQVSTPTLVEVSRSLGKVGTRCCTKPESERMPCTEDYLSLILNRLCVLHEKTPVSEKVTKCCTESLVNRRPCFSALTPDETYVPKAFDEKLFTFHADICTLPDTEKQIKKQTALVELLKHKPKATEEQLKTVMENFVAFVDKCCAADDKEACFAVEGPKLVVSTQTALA

Row | Molecule | k2^1st × 10^1 [1] | k–1^2nd × 10^5 [1] | k2^2nd × 10^2 [1] | k2^1st × 10^1 [2] | k1^2nd × 10^4 [2] | k2^1st × 10^1 [3] | k–1^2nd × 10^5 [3] | k2^2nd × 10^2 [3] | ΔG of binding with CT-DNA (CT-DNA) | n (number of binding sites) (EtBr + CT-DNA adduct) | KF × 10^–4 (Scatchard binding constant) (EtBr + CT-DNA adduct) | Kapp × 10^–6 (apparent binding constant) (EtBr + CT-DNA adduct) | Ksv × 10^–4 (Stern–Volmer quenching constant) (EtBr + CT-DNA adduct) | kq × 10^–12 (bimolecular quenching rate constant) (EtBr + CT-DNA adduct) | Decrease in initial EtBr+CT-DNA fluorescence (EtBr + CT-DNA adduct) | experimental ΔG of binding with BSA (BSA) | Ksv × 10^–5 (BSA) | SI (IC50 of Vero cell line/IC50 of MCF-7 cell line) [4] | morphological changes in zebrafish embryos (zebrafish embryos [5]) | LC50 (zebrafish embryos [5]) | further results
1 | [Cl-].[Cl-].[Pt+2].[Ru+2].c1ccc(-c2nccnc2-c2ccccn2)nc1.c1cnc2c(c1)ccc1cccnc12.c1cnc2c(c1)ccc1cccnc12 [C1, [(1,10-phenanthroline)2Ru(II)(μ-2,3-bis(2-pyridyl)pyrazine)Pt(II)dichloride]^2+] | 1.45 ± 0.15 M^–1 s^–1 | 1.04 ± 0.04 s^–1 | 2.73 ± 0.10 M^–1 s^–1 | 0.75 ± 0.11 M^–1 s^–1 | 0.37 ± 0.08 ^a s^–1 | 0.34 ± 0.09 M^–1 s^–1 | 0.20 ± 0.02 s^–1 | 0.75 ± 0.04 M^–1 s^–1 | −30 ± 3 kJ mol^–1 | 0.99 ± 0.04 | 1.00 ± 0.05 M^–1 | 3.33 ± 0.11 M^–1 | 1.59 ± 0.07 M^–1 | 0.69 ± 0.19 M^–1 s^–1 | up to 19% | −31.02 kJ mol^–1 | 1.84 ± 0.08 M^–1 | 2.12 | did not induce any significant morphological changes | 65.2 ± 1 µM | kq × 10^–13 (BSA): 1.84 ± 0.16 M^–1 s^–1; KF × 10^–5 (BSA): 0.47 ± 0.06 M^–1; n (number of binding sites) (BSA): 0.84 ± 0.03; Decrease in initial BSA fluorescence (BSA): up to 20%; % of NC (pcDNA cleavage) (supercoiled pcDNA): ~24%; IC50 [4]: 9.1 ± 1.5 µM; IC50 (normal Vero cell line): 19.3 ± 2.1 µM; drop of survival rate when the concentration increased from 15 to 90 μM (zebrafish embryos [5]): 50%
2 | [Cl-].[Cl-].[Pt+2].[Ru+2].c1ccc(-c2nc3ccccc3nc2-c2ccccn2)nc1.c1cnc2c(c1)ccc1cccnc12.c1cnc2c(c1)ccc1cccnc12 [C2, [(1,10-phenanthroline)2Ru(II)(μ-2,3-bis(2-pyridyl)quinoxaline)Pt(II)dichloride]^2+] | 4.26 ± 0.21 M^–1 s^–1 | 4.35 ± 0.09 s^–1 | 8.65 ± 0.15 M^–1 s^–1 | 1.75 ± 0.18 M^–1 s^–1 | 1.02 ± 0.15 ^a s^–1 | 0.96 ± 0.13 M^–1 s^–1 | 0.84 ± 0.04 s^–1 | 1.48 ± 0.08 M^–1 s^–1 | −35 ± 2 kJ mol^–1 | 0.99 ± 0.05 | 1.98 ± 0.11 M^–1 | 6.25 ± 0.17 M^–1 | 2.83 ± 0.13 M^–1 | 1.23 ± 0.24 M^–1 s^–1 | ≤ 23% | −31.55 kJ mol^–1 | 2.26 ± 0.15 M^–1 | 4.38 | did not induce any significant morphological changes | 96.3 ± 1.4 µM | kq × 10^–13 (BSA): 2.26 ± 0.24 M^–1 s^–1; KF × 10^–5 (BSA): 1.16 ± 0.10 M^–1; n (number of binding sites) (BSA): 1.00 ± 0.05; Decrease in initial BSA fluorescence (BSA): ≤ 17%; % of NC (pcDNA cleavage) (supercoiled pcDNA): ~18%; IC50 [4]: 4 ± 1.1 µM; IC50 (normal Vero cell line): 17.5 ± 1.9 µM
3 | [Cl-].[Cl-].[Pt+2].[Ru+2].c1ccc(-c2nc3cc4ccccc4cc3nc2-c2ccccn2)nc1.c1cnc2c(c1)ccc1cccnc12.c1cnc2c(c1)ccc1cccnc12 [C3, [(1,10-phenanthroline)2Ru(II)(μ-2,3-bis(2-pyridyl)benzo[g]quinoxaline)Pt(II)dichloride]^2+] | 7.57 ± 0.29 M^–1 s^–1 | 10.99 ± 0.13 s^–1 | 14.53 ± 0.22 M^–1 s^–1 | 3.10 ± 0.26 M^–1 s^–1 | 2.08 ± 0.33 ^a s^–1 | 1.39 ± 0.15 M^–1 s^–1 | 2.22 ± 0.04 s^–1 | 2.20 ± 0.10 M^–1 s^–1 | −36 ± 3 kJ mol^–1 | 1.00 ± 0.07 | 3.96 ± 0.17 M^–1 | 8.00 ± 0.23 M^–1 | 3.92 ± 0.19 M^–1 | 1.70 ± 0.31 M^–1 s^–1 | ≤ 37% | −31.97 kJ mol^–1 | 2.65 ± 0.22 M^–1 | 5.55 and 5.23 | did not induce any significant morphological changes | 149 µM | kq × 10^–13 (BSA): 2.65 ± 0.33 M^–1 s^–1; KF × 10^–5 (BSA): 6.64 ± 0.17 M^–1; n (number of binding sites) (BSA): 1.01 ± 0.07; Decrease in initial BSA fluorescence (BSA): ≤ 10%; % of NC (pcDNA cleavage) (supercoiled pcDNA): 17%; IC50 [4]: 3.1 ± 0.8 µM; IC50 (normal Vero cell line): 16.2 ± 1.7 µM; % of survival rate (zebrafish embryos [5]; 15 μM, 96 h): 86.7%; embryos abnormal, difficulty growing into juvenile zebrafish (zebrafish embryos [5]; 45 μM or higher concentration): about 25%; % of survival rate (zebrafish embryos [5]; 90 μM, 96 h): 56.7%; drop of survival rate when the concentration increased from 15 to 90 μM (zebrafish embryos [5]): 30%
4 | cis-[Pt(NH3)2Cl2] [cisplatin, reference compound] | – | – | – | – | – | – | – | – | – | – | – | – | – | – | – | – | – | 4.02 | did not induce any significant morphological changes | 181 µM | % of survival rate (zebrafish embryos [5]; 15 μM, 96 h): over 90%; % of hatching rate (zebrafish embryos [5]; 90 μM, 96 h): about 6.7%; % of survival rate (zebrafish embryos [5]; 90 μM, 96 h): 60%; lethality in zebrafish (zebrafish embryos [6]; 400 μM): lethal outcome; toxicity in developing zebrafish embryos (zebrafish embryos [6]; under 15 μM, delayed hatching up to 120 hpf): nontoxic
